Here are results for ten molecules from ChEMBL document CHEMBL1123238, “Binding requirements of phenolic phenylethylamines in the benzonorbornene skeleton at the active site of phenylethanolamine N-methyltransferase” (J Med Chem, 1986).

Data set [1] concerns the target T1, Phenylethanolamine N-methyltransferase (Bos taurus, UniProt P10938).
T1 sequence (P10938 whole entry): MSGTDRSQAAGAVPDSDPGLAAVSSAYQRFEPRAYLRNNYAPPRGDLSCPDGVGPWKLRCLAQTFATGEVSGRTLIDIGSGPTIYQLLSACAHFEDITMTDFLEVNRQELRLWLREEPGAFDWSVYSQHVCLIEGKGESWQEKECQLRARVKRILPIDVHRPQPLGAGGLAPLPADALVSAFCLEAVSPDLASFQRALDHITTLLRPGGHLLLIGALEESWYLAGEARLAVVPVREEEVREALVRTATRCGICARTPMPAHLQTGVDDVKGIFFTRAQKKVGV
The experiment in a line: Compound was tested in vitro inhibition of phenylethanolamine N-methyl-transferase (PNMT) activity using radiochemical assay.

Data set [2] is described as follows: Vmax of compound was measured. The format is ADME.
Substrate in data set [3]: N[C@@H]1CC2CCC1c1ccccc12
The data set is described as follows: (§1) Compound was tested in vitro for PNMT activity using radiochemical assay. In short, it runs like this: (§2)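 Bovine adrenal PNMT, partially purified through the isoelectric precipitation step. Compounds were tested as hydrobromide salts. Radiochemical assay used phosphate buffer at pH 8.0, unlabeled AdoMet (10 μM stock) plus [methyl-³H]AdoMet, and 30 min incubation at 37 °C. Reactions were quenched with borate at pH 10 and extracted into toluene/isoamyl alcohol (7:3), then scintillation-counted.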

Substrate in data set [4]: N[C@@H]1CC2C[C@@H]1c1ccccc12
Described as §1. In short, it runs like this:
as §2

Substrate in data set [5]: N[C@@H]1CC2CC1c1cc(O)c(O)cc12
Described as §1. In outline:
as §2

In the case of `N[C@@H]1CC2C[C@@H]1c1ccccc12`, in data set [1], affinity was put at a Ki of 479 µM. Moreover, the Vmax in data set [2] was determined as 0.08 nM/mg/min.

With `N[C@@H]1CC2CCC1c1ccccc12` (stereo not given in full), the Ki in data set [1] was determined as 258 µM. Besides, the Vmax in data set [2] was 0.61 nM/mg/min.

In data set [1], `N[C@@H]1CC2CC1c1cc(O)ccc12` (stereo not given in full) gave a Ki of 1110 µM.

In data set [1], `N[C@@H]1C2CCC1c1cc(O)ccc12` (stereo not given in full) returned a Ki of 108 µM.

In the case of `N[C@@H]1CC2CC1c1c(O)cccc12` (stereo not given in full), in data set [1], the inhibition constant (Ki) amounted to 3000 µM.

Consider `N[C@@H]1C2CCC1c1c(O)cccc12` (stereo not given in full), for which the inhibition constant (Ki) in data set [1] came out at 4000 µM.

As for `N[C@@H]1CC2CC1c1cccc(O)c12` (stereo not given in full), the affinity in data set [1], expressed as Ki, was 10000 µM.

For the molecule `N[C@@H]1CC2CC1c1ccc(O)cc12` (stereo not given in full), the Ki in data set [1] came to 304 µM.

In data set [1], `N[C@@H]1CC2CC1c1cc(O)c(O)cc12` (stereo not given in full) came in with a Ki of 487 µM. The Vmax in data set [2] amounted to 0.44 nM/mg/min.

B1: Phenylethanolamine N-methyltransferase (Bos taurus), P10938 (protein)
chain: MSGTDRSQAAGAVPDSDPGLAAVSSAYQRFEPRAYLRNNYAPPRGDLSCPDGVGPWKLRCLAQTFATGEVSGRTLIDIGSGPTIYQLLSACAHFEDITMTDFLEVNRQELRLWLREEPGAFDWSVYSQHVCLIEGKGESWQEKECQLRARVKRILPIDVHRPQPLGAGGLAPLPADALVSAFCLEAVSPDLASFQRALDHITTLLRPGGHLLLIGALEESWYLAGEARLAVVPVREEEVREALVRTATRCGICARTPMPAHLQTGVDDVKGIFFTRAQKKVGV
As for B1, the Michaelis constant (Km) in data set [3] was 81 µM; in data set [4], 192 µM; in data set [5], 686 µM.
